Measured values as given in ChEMBL document CHEMBL2429772, “Selective arylsulfonamide inhibitors of ADAM-17: hit optimization and activity in ovarian cancer cell models” (J Med Chem, 2013).

Assays:
[1] = molecular target: 72 kDa type IV collagenase (Homo sapiens, UniProt P08253); test: Inhibition of recombinant human MMP-2 using Mca-Lys-Pro-Leu-Gly-Leu-Dap(Dnp)-Ala-Arg-NH2 as substrate incubated for 4 hrs measured every 15 secs for 20 mins by fluorimetric assay
How it was run: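 Pro-MMP-2 was activated with 2 mM APMA for 1 h at 37 °C and used at 0.56 nM final. It was preincubated with inhibitor for 4 h at 25 °C in Tris 50 mM pH 7.5 buffer containing NaCl, CaCl2, Brij-35 and 1% DMSO. Substrate was at 2 µM final, ex 325/em 400 nm, run in duplicate. IC50 was taken from initial-velocity ratios, vi/vo = 1/(1+[I]/IC50).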

Interstitial collagenase = molecular target: T1, Interstitial collagenase (Homo sapiens, UniProt P03956); test: Inhibition of recombinant human MMP-1 using Mca-Lys-Pro-Leu-Gly-Leu-Dap(Dnp)-Ala-Arg-NH2 as substrate incubated for 4 hrs measured every 15 secs for 20 mins by fluorimetric assay
T1 sequence (P03956 whole entry): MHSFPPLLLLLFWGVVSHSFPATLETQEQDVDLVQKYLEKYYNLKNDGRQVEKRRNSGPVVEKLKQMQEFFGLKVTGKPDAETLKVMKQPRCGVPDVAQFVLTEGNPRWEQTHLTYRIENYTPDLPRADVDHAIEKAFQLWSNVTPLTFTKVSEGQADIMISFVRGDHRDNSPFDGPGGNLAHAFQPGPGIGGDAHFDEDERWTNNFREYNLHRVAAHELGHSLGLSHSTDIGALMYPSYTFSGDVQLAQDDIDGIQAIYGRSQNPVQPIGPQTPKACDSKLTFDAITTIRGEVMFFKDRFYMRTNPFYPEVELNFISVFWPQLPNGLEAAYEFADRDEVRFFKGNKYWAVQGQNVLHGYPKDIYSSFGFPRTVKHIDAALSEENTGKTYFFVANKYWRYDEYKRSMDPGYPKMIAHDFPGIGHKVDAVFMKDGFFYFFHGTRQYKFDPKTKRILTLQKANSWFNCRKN
How it was run: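 Pro-MMP-1 was activated with 2 mM APMA for 2 h at 37 °C. Enzyme (2.0 nM final) was incubated with inhibitor in Tris 50 mM pH 7.5, NaCl 150 mM, CaCl2 10 mM, 0.05% Brij-35, 1% DMSO for 4 h at 25 °C. Substrate was added at 2 µM final. Fluorescence (ex 325/em 400 nm) was read for initial rates, in duplicate. IC50 came from vi/vo = 1/(1+[I]/IC50).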

[2] = molecular target: T2, Disintegrin and metalloproteinase domain-containing protein 17 (Homo sapiens, UniProt P78536); test: Inhibition of recombinant human ADAM-17 using Mca-Lys-Pro-Leu-Gly-Leu-Dap(Dnp)-Ala-Arg-NH2 as substrate incubated for 30 mins measured every 15 secs for 20 mins by fluorimetric assay
How it was run: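 Enzyme at 5 nM final was preincubated with inhibitor for 30 min at 37 °C in Tris 25 mM pH 9, ZnCl2 25 µM, 0.005% Brij-35. Substrate was at 2 µM final. Fluorescence increase (ex 325/em 400 nm) gave initial rates, in duplicate. IC50 was derived from vi/vo = 1/(1+[I]/IC50).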

[3] = molecular target: Matrix metalloproteinase-14 (Homo sapiens, UniProt P50281); test: Inhibition of recombinant human MMP-14 catalytic domain using Mca-Lys-Pro-Leu-Gly-Leu-Dap(Dnp)-Ala-Arg-NH2 as substrate incubated for 4 hrs measured every 15 secs for 20 mins by fluorimetric assay
How it was run: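 MMP-14 catalytic domain was used at 1.0 nM final with no activation step. It was incubated with inhibitor for 4 h at 25 °C in Tris 50 mM pH 7.5 buffer with NaCl 150 mM, CaCl2 10 mM, 0.05% Brij-35 and 1% DMSO. Substrate was at 2 µM final, ex 325/em 400 nm, duplicate wells. IC50 was fitted by vi/vo = 1/(1+[I]/IC50).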

[4] = molecular target: Matrix metalloproteinase-9 (Homo sapiens, UniProt P14780); test: Inhibition of recombinant human MMP-9 using Mca-Lys-Pro-Leu-Gly-Leu-Dap(Dnp)-Ala-Arg-NH2 as substrate incubated for 4 hrs measured every 15 secs for 20 mins by fluorimetric assay
How it was run: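 Pro-MMP-9 was activated with 1 mM APMA for 1 h at 37 °C and used at 1.3 nM final. Inhibitor was incubated with enzyme for 4 h at 25 °C in Tris 50 mM pH 7.5, NaCl 150 mM, CaCl2 10 mM, 0.05% Brij-35, 1% DMSO. Substrate was at 2 µM final, ex 325/em 400 nm, in duplicate. IC50 was obtained from vi/vo = 1/(1+[I]/IC50).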

[5] = molecular target: T2, Disintegrin and metalloproteinase domain-containing protein 17; test: Inhibition of ADAM-17 in human A2780 cells assessed as inhibition of EGF-induced sALCAM release incubated for 30 mins prior to EGF induction measured after 18 hrs by ELISA; assay type: cell-based
[6] = molecular target: T3, Disintegrin and metalloproteinase domain-containing protein 10 (Homo sapiens, UniProt O14672); test: Inhibition of recombinant human ADAM-10 using Mca-Lys-Pro-Leu-Gly-Leu-Dap(Dnp)-Ala-Arg-NH2 as substrate incubated for 1 hr measured every 15 secs for 20 mins by fluorimetric assay
T3 sequence (O14672 whole entry): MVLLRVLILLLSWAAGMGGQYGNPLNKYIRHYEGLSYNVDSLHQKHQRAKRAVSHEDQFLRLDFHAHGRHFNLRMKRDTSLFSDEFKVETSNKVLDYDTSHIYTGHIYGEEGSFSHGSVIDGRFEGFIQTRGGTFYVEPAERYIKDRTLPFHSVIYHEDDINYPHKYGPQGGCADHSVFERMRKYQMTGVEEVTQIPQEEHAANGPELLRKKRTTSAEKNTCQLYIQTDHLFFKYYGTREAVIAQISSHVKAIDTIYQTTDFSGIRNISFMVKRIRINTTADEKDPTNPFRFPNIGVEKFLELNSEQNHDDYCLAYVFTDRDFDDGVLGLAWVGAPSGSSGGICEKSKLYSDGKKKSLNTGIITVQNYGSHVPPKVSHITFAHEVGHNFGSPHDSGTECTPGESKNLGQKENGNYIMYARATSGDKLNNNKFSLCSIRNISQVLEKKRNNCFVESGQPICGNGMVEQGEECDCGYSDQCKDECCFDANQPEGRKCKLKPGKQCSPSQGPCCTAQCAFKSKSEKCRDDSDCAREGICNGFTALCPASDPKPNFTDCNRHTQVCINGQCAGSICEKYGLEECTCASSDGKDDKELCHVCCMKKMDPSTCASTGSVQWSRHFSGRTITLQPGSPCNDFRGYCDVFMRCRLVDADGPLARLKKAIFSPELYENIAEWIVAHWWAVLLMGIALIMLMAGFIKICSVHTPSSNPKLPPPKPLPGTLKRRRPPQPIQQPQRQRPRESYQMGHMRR
How it was run: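 Enzyme at 20 nM final was preincubated with inhibitor for 1 h at 37 °C in pH 9 buffer (Tris 25 mM, ZnCl2 25 µM, 0.005% Brij-35). Substrate was at 10 µM final. Fluorescence (ex 325/em 400 nm) was followed for initial velocity, in duplicate. IC50 was calculated with vi/vo = 1/(1+[I]/IC50).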

SK-OV-3 = test: Cytotoxicity against human SKOV3 cells transfected with luciferase gene assessed as cell viability at 0.01 to 10 uM after 24 to 72 hrs by MTT assay; assay type: cell-based; details: sk-ov-3, 10 µM
[7] = Cytotoxicity against human A2774 cells assessed as cell viability at 0.01 to 10 uM after 24 to 72 hrs by MTT assay; assay type: cell-based; details: a2774, 10 µM
[8] = molecular target: T2, Disintegrin and metalloproteinase domain-containing protein 17; test: Inhibition of ADAM-17 in human SKOV3 cells transfected with luciferase gene assessed as inhibition of EGF-induced sALCAM release incubated for 30 mins prior to EGF induction measured after 18 hrs by ELISA; assay type: cell-based, SK-OV-3
[9] = molecular target: T2, Disintegrin and metalloproteinase domain-containing protein 17; test: Inhibition of ADAM-17 in human A2774 cells assessed as inhibition of EGF-induced sALCAM release incubated for 30 mins prior to EGF induction measured after 18 hrs by ELISA; assay type: cell-based
[10] = molecular target: T2, Disintegrin and metalloproteinase domain-containing protein 17; test: Inhibition of ADAM-17 in human A2780 cells assessed as inhibition of pervanadate-induced sALCAM release incubated for 30 mins prior to pervanadate induction measured after 90 mins by ELISA; assay type: cell-based
[11] = molecular target: T2, Disintegrin and metalloproteinase domain-containing protein 17; test: Inhibition of ADAM-17 in human A2774 cells assessed as inhibition of pervanadate-induced sALCAM release incubated for 30 mins prior to pervanadate induction measured after 90 mins by ELISA; assay type: cell-based
[12] = molecular target: T2, Disintegrin and metalloproteinase domain-containing protein 17; test: Inhibition of ADAM-17 in human SKOV3 cells transfected with luciferase gene assessed as inhibition of pervanadate-induced sALCAM release incubated for 30 mins prior to pervanadate induction measured after 90 mins by ELISA; assay type: cell-based, SK-OV-3
A2780 = test: Cytotoxicity against human A2780 cells assessed as cell viability at 0.01 to 10 uM after 24 to 72 hrs by MTT assay; assay type: cell-based; details: a2780, 10 µM

Chain of Matrix metalloproteinase-9 (P14780 whole entry): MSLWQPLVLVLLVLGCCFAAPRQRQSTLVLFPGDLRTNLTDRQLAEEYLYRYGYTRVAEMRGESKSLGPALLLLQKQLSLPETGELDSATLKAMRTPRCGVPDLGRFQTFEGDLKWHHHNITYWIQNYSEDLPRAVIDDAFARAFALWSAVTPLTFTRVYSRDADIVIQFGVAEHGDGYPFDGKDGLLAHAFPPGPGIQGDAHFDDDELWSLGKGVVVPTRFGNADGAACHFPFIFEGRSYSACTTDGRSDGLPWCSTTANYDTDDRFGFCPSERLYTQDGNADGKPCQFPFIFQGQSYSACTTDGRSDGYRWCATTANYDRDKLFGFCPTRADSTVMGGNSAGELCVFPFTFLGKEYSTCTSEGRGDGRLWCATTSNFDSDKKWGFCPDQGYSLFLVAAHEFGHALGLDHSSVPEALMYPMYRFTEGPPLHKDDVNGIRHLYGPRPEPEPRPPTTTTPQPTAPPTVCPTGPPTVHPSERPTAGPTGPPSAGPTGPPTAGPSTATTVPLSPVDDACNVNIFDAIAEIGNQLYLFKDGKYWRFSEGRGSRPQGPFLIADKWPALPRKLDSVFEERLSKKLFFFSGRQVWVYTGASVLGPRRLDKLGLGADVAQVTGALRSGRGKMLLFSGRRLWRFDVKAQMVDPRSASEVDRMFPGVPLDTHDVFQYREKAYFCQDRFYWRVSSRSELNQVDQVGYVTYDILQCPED
Chain of 72 kDa type IV collagenase (P08253 whole entry): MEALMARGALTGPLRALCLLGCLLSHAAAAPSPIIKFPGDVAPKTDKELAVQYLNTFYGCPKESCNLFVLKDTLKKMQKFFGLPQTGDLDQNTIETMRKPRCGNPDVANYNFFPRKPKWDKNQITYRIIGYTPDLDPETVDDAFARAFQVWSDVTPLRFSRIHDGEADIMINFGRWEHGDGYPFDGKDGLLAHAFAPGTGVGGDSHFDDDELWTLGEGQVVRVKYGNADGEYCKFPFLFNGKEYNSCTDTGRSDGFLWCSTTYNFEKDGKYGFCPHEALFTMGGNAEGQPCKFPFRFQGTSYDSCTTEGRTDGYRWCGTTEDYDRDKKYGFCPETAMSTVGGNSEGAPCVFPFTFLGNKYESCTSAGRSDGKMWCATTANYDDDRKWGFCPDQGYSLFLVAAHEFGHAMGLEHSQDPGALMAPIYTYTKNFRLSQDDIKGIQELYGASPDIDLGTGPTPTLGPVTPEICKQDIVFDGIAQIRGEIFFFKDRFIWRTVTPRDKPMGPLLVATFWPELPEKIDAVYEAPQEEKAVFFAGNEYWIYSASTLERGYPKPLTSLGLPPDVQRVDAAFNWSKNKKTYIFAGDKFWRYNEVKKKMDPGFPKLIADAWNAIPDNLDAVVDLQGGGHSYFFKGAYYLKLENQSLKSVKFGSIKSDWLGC
T2 sequence (P78536 whole entry, the tested form may be a part): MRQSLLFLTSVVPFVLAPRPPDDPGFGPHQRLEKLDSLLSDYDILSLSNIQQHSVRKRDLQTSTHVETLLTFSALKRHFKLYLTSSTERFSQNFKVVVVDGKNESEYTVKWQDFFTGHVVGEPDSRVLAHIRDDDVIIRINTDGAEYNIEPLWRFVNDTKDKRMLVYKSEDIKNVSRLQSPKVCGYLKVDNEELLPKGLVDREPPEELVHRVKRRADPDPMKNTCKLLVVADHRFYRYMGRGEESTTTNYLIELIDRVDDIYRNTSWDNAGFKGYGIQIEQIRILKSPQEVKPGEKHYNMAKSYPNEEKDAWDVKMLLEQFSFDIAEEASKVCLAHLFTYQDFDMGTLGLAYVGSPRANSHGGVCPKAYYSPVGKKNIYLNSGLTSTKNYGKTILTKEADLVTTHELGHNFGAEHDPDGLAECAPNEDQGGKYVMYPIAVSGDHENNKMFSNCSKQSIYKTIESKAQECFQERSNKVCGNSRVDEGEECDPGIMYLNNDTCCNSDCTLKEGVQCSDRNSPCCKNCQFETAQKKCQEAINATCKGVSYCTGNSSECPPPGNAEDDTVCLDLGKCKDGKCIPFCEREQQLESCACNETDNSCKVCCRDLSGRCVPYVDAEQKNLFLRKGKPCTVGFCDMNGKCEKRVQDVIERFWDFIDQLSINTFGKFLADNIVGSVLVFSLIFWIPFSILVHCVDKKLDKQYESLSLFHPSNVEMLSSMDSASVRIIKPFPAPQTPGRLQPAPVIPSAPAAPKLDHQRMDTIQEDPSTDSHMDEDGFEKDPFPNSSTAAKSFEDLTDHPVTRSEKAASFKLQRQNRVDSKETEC

SMILES	IC50 [1]	IC50 (Interstitial collagenase)	IC50 [2]	IC50 [3]	IC50 [4]	IC50 [5]	IC50 [6]	IC50 [8]	IC50 [10]	IC50 [11]	IC50 [12]	Activity (SK-OV-3)	Activity [7]	IC50 [9]	Activity (A2780)
O=C(CNS(=O)(=O)c1ccc(OCc2ccc(F)cc2)cc1)NO	3 nM	32000 nM	145 nM	590 nM	42 nM	–	–	–	–	–	–	–	–	–	–
COc1ccc(-c2cc(Br)cc(COc3ccc(S(=O)(=O)NCC(=O)NO)cc3)c2)cc1	3800 nM	> 200000 nM	320 nM	170000 nM	–	–	–	–	–	–	–	–	–	–	–
O=C(CNS(=O)(=O)c1ccc(OCc2ccc(Br)cc2)cc1)NO	1.2 nM	120000 nM	16 nM	630 nM	1.4 nM	–	–	–	–	–	–	–	–	–	–
O=C(CNS(=O)(=O)c1ccc(OCc2cc(F)cc(F)c2)cc1)NO	18 nM	181000 nM	82 nM	890 nM	330 nM	–	–	–	–	–	–	–	–	–	–
O=C(O)CNS(=O)(=O)c1ccc(OCc2cc(Br)cc(Br)c2)cc1	125000 nM	–	> 50000 nM	–	–	–	–	–	–	–	–	–	–	–	–
O=C(NCCC[C@@H](NS(=O)(=O)c1ccc(OCc2cc(Br)cc(Br)c2)cc1)C(=O)NO)OCc1ccccc1	1440 nM	370000 nM	11 nM	68000 nM	4400 nM	10000 nM	300 nM	5640 nM	349 nM	274 nM	350 nM	Non-toxic	Non-toxic	7630 nM	Non-toxic
CC#CCOc1ccc(S(=O)(=O)N[C@H](CCNC(=O)OCc2ccccc2)C(=O)NO)cc1	–	–	–	–	–	1440 nM	–	966 nM	< 10 nM	26 nM	14 nM	Non-toxic	Non-toxic	–	Non-toxic
NC(=O)NCCC[C@@H](NS(=O)(=O)c1ccc(OCc2cc(Br)cc(Br)c2)cc1)C(=O)NO	–	> 500000 nM	–	–	–	845 nM	–	4270 nM	< 10 nM	45 nM	58 nM	Non-toxic	Non-toxic	651 nM	Non-toxic
O=C(CNS(=O)(=O)c1ccc(OCc2cccc(-c3ccccc3)c2)cc1)NO	41 nM	100000 nM	76 nM	1700 nM	920 nM	–	–	–	–	–	–	–	–	–	–
O=C(CNS(=O)(=O)c1ccc(OCc2cccc(OC(F)(F)F)c2)cc1)NO	20 nM	> 500000 nM	280 nM	2900 nM	76 nM	–	–	–	–	–	–	–	–	–	–
O=C(CNS(=O)(=O)c1ccc(OCc2ccc(OC(F)(F)F)cc2)cc1)NO	7.5 nM	74000 nM	200 nM	7200 nM	37 nM	–	–	–	–	–	–	–	–	–	–

Continued by falling IC50 [2], values first:

IC50 [1]	IC50 (Interstitial collagenase)	IC50 [2]	IC50 [3]	IC50 [4]	IC50 [5]	IC50 [6]	IC50 [8]	IC50 [10]	IC50 [11]	IC50 [12]	SMILES	Activity (SK-OV-3)	Activity [7]	IC50 [9]	Activity (A2780)
670 nM	620000 nM	650 nM	120000 nM	29000 nM	–	–	–	–	–	–	O=C(CNS(=O)(=O)c1ccc(OCc2cccc3cccnc23)cc1)NO	–	–	–	–
48 nM	> 500000 nM	640 nM	72000 nM	690 nM	–	–	–	–	–	–	O=C(CNS(=O)(=O)c1ccc(OCc2ccc(-c3ccccc3)cc2)cc1)NO	–	–	–	–
–	–	590 nM	–	96 nM	–	–	–	–	–	–	O=C(CNS(=O)(=O)c1ccc(OCc2ccccc2)cc1)NO	–	–	–	–
1050 nM	> 500000 nM	500 nM	21400 nM	–	–	–	–	–	–	–	O=C(CNS(=O)(=O)c1ccc(OCc2cc(Br)cc(-c3cccnc3)c2)cc1)NO	–	–	–	–
1870 nM	> 200000 nM	160 nM	123000 nM	–	–	–	–	–	–	–	CN(CC(=O)NO)S(=O)(=O)c1ccc(OCc2cc(Br)cc(Br)c2)cc1	–	–	–	–
15 nM	> 500000 nM	104 nM	1600 nM	60 nM	–	–	–	–	–	–	O=C(CNS(=O)(=O)c1ccc(OCc2cccc(Br)c2)cc1)NO	–	–	–	–
7.8 nM	61000 nM	71 nM	940 nM	110 nM	–	–	–	–	–	–	O=C(CNS(=O)(=O)c1ccc(OCc2cccc(F)c2)cc1)NO	–	–	–	–
110 nM	28000 nM	17 nM	2900 nM	890 nM	–	–	–	–	–	–	CC#CCOc1ccc(S(=O)(=O)NCC(=O)NO)cc1	–	–	–	–
